Data taken from ChEMBL document CHEMBL1153955, “Indolylarylsulfones bearing natural and unnatural amino acids. Discovery of potent inhibitors of HIV-1 non-nucleoside wild type and resistant mutant strains reverse transcriptase and coxsackie B4 virus” (J Med Chem, 2009).

Legend:
[1] = tested on: Influenza A virus; experiment: Antiviral activity against influenza H1N1 virus in MDCK cells assessed as reduction of virus-induced cytopathicity by MTS method; assay type: functional, organism-based; details: Influenza A virus, H1N1, MDCK
[2] = Cytotoxicity against feline CRFK cells by MTS assay; assay type: cell-based, Felis catus; details: cat
[3] = tested on: Human respirovirus 3; experiment: Antiviral activity against Parainfluenza virus type 3 in african green monkey Vero cells assessed as protection against virus-induced cytopathicity; assay type: functional, organism-based; details: Human respirovirus 3, Vero
Summary of the method: (§1)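 Confluent cell monolayers inoculated with 100 CCID₅₀ virus. After 1-2 h adsorption, residual virus removed and cultures incubated with varying compound concentrations. Cytopathicity scored once it reached completion in untreated infected controls. EC₅₀ = dose reducing virus-induced cytopathogenicity by 50%.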

[4] = tested on: Felid alphaherpesvirus 1; experiment: Antiviral activity against Feline herpesvirus in feline […] cells assessed as inhibition of virus-induced cytopathicity; assay type: functional, organism-based
[5] = tested on: Influenza B virus; experiment: Antiviral activity against influenza B virus in MDCK cells assessed as reduction of virus-induced cytopathicity by visual cytopathic effect scoring method; assay type: functional, organism-based
[6] = Cytotoxicity against human HEL cells assessed as drug level causing microscopically detectable alteration of normal cell morphology after 3 days; assay type: cell-based
[7] = tested on: Influenza B virus; experiment: Antiviral activity against influenza B virus in MDCK cells assessed as reduction of virus-induced cytopathicity by MTS method; assay type: functional, organism-based
[8] = tested on: Vesicular stomatitis virus; experiment: Antiviral activity against VSV in human HEL cells assessed as protection against virus-induced cytopathicity; assay type: functional, organism-based
[9] = tested on: Coxsackievirus B4; experiment: Antiviral activity against Coxsackievirus B4 in human HeLa cells assessed as protection against virus-induced cytopathicity; assay type: functional, organism-based; details: Enterovirus B; summary of the method: as §1
[10] = tested on: Human alphaherpesvirus 2; experiment: Antiviral activity against HSV2 G in human HEL cells assessed as protection against virus-induced cytopathicity; assay type: functional, organism-based; details: Human alphaherpesvirus 2, strain G; summary of the method: as §1
[11] = tested on: Influenza A virus H3N2; experiment: Antiviral activity against influenza H3N2 virus in MDCK cells assessed as reduction of virus-induced cytopathicity by MTS method; assay type: functional, organism-based
[12] = tested on: Influenza A virus; experiment: Antiviral activity against influenza H1N1 virus in MDCK cells assessed as reduction of virus-induced cytopathicity by visual cytopathic effect scoring method; assay type: functional, organism-based
[13] = tested on: Influenza A virus H3N2; experiment: Antiviral activity against influenza H3N2 virus in MDCK cells assessed as reduction of virus-induced cytopathicity by visual cytopathic effect scoring method; assay type: functional, organism-based
[14] = tested on: Feline coronavirus; experiment: Antiviral activity against Feline coronavirus in feline […] cells assessed as inhibition of virus-induced cytopathicity; assay type: functional, organism-based; details: Alphacoronavirus 1
[15] = tested on: Mammalian orthoreovirus 1; experiment: Antiviral activity against Reovirus 1 in african green monkey Vero cells assessed as protection against virus-induced cytopathicity; assay type: functional, organism-based; details: Mammalian orthoreovirus 1, Vero; summary of the method: as §1
[16] = tested on: Human immunodeficiency virus 1; experiment: Antiviral activity against HIV1 3B in human CEM cells assessed as protection against virus-induced cytopathicity after 4 days; assay type: functional, organism-based; details: Human immunodeficiency virus 1, 3B, CCRF-CEM, 96 h
Summary of the method: (§2)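 CEM cells (~3 × 10⁵ cells/mL) infected with ~100 CCID₅₀ per mL of HIV-1 (IIIB) or HIV-2 (ROD), then seeded into wells containing compound dilutions. After 4 days at 37 °C, syncytium (giant cell) formation was examined microscopically. EC₅₀ = concentration protecting CEM cells from HIV cytopathicity by 50%.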

[17] = tested on: Respiratory syncytial virus; experiment: Antiviral activity against RSV Long in human HeLa cells assessed as protection against virus-induced cytopathicity; assay type: functional, organism-based; summary of the method: as §1
[18] = tested on: Human immunodeficiency virus 1; experiment: Antiviral activity against HIV1 with reverse transcriptase Y188L mutation in human CEM cells assessed as protection against virus-induced cytopathicity; assay type: functional, organism-based; details: Human immunodeficiency virus 1, CCRF-CEM
Summary of the method: (§3)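 CEM cells (~3 × 10⁵ cells/mL) were infected with ~100 CCID₅₀ virus per mL and seeded with serial compound dilutions. After 4 days at 37 °C, syncytium (giant cell) formation was scored microscopically. EC₅₀ is the concentration giving 50% protection against virus cytopathicity.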

[19] = Antiproliferative activity against human Molt4/C8 cells after 3 days; assay type: cell-based; details: MOLT-4, 72 h
Summary of the method: (§4)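 Cells seeded at 5 × 10⁴ to 7.5 × 10⁴ cells/200 µL with or without serial compound dilutions; incubated at 37 °C for 2 days (L1210) or 3 days (Molt4/C8, CEM). Cell numbers counted with a Coulter counter. CC₅₀ = concentration reducing proliferation by 50% versus untreated controls, read from plots of cell number (% of control) against concentration. Means of at least two independent experiments.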

[20] = tested on: Human immunodeficiency virus 1; experiment: Antiviral activity against HIV1 with reverse transcriptase K103N mutation in human CEM cells assessed as protection against virus-induced cytopathicity; assay type: functional, organism-based; details: Human immunodeficiency virus 1, CCRF-CEM; summary of the method: as §3
[21] = Cytotoxicity against MDCK cells assessed as drug level causing microscopically detectable alteration of normal cell morphology; assay type: cell-based, Canis lupus familiaris; details: dog
[22] = Cytotoxicity against human HeLa cells assessed as drug level causing microscopically detectable alteration of normal cell morphology after 3 days; assay type: cell-based
Summary of the method: (§5)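 Serial compound dilutions added to confluent HeLa or Vero monolayers. MCC = minimum concentration causing microscopically detectable alteration of cell morphology after 3 days of incubation.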

[23] = tested on: L1210; experiment: Antiproliferative activity against mouse L1210 cells after 2 days; assay type: cell-based; details: L1210, 48 h; summary of the method: as §4
[24] = tested on: Sindbis virus; experiment: Antiviral activity against Sindbis virus in african green monkey Vero cells assessed as protection against virus-induced cytopathicity; assay type: functional, organism-based; summary of the method: as §1
[25] = tested on: Human immunodeficiency virus 1; experiment: Antiviral activity against HIV1 with reverse transcriptase L100I mutation in human CEM cells assessed as protection against virus-induced cytopathicity; assay type: functional, organism-based; details: Human immunodeficiency virus 1, CCRF-CEM; summary of the method: as §3
[26] = tested on: Human immunodeficiency virus 1; experiment: Antiviral activity against HIV1 with reverse transcriptase Y181I mutation in human CEM cells assessed as protection against virus-induced cytopathicity; assay type: functional, organism-based; details: Human immunodeficiency virus 1, CCRF-CEM; summary of the method: as §3
[27] = tested on: Human alphaherpesvirus 1; experiment: Antiviral activity against HSV1 KOS in human HEL cells assessed as protection against virus-induced cytopathicity; assay type: functional, organism-based; details: Human alphaherpesvirus 1, KOS
[28] = biological target: Human immunodeficiency virus type 1 reverse transcriptase (Human immunodeficiency virus 1, UniProt Q72547, K103N); experiment: Inhibition of HIV1 reverse transcriptase p66/p51 K103N mutant; details: read-out: IC50
Summary of the method: (§6)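 Substrate was 0.5 µg poly(rA)/oligo(dT) 10:1 (0.3 µM 3′-OH ends) with 10 µM [³H]dTTP, at 37 °C. Acid-precipitable radioactivity was counted on GF/C filters after TCA washes.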

[29] = tested on: Punta Toro virus; experiment: Antiviral activity against Punta Toro virus in african green monkey Vero cells assessed as protection against virus-induced cytopathicity; assay type: functional, organism-based; summary of the method: as §1
[30] = Cytotoxicity against african green monkey Vero cells assessed as drug level causing microscopically detectable alteration of normal cell morphology after 3 days; assay type: cell-based; details: chlorocebus sabaeus; summary of the method: as §5
[31] = biological target: Human immunodeficiency virus type 1 reverse transcriptase (Human immunodeficiency virus 1, UniProt Q72547, Y181I); experiment: Inhibition of HIV1 reverse transcriptase p66/p51 Y181I mutant; details: read-out: IC50; summary of the method: as §6
[32] = tested on: Human alphaherpesvirus 1; experiment: Antiviral activity against thymidine kinase deficient and acyclovir resistant HSV1 KOS in human HEL cells assessed as protection against virus-induced cytopathicity; assay type: functional, organism-based; details: Human alphaherpesvirus 1, KOS
[33] = tested on: Vaccinia virus; experiment: Antiviral activity against Vaccinia virus Lederle in human HEL cells assessed as protection against virus-induced cytopathicity; assay type: functional, organism-based; details: Orthopoxvirus vaccinia
[34] = tested on: Coxsackievirus B4; experiment: Antiviral activity against Coxsackievirus B4 in african green monkey Vero cells assessed as protection against virus-induced cytopathicity; assay type: functional, organism-based; details: Enterovirus B; summary of the method: as §1
[35] = biological target: Human immunodeficiency virus type 1 reverse transcriptase (Human immunodeficiency virus 1, UniProt Q72547, L100I); experiment: Inhibition of HIV1 reverse transcriptase p66/p51 L100I mutant; details: read-out: IC50; summary of the method: as §6
[36] = tested on: Vesicular stomatitis virus; experiment: Antiviral activity against VSV in human HeLa cells assessed as protection against virus-induced cytopathicity; assay type: functional, organism-based
[37] = tested on: Human immunodeficiency virus 2; experiment: Antiviral activity against HIV2 ROD in human CEM cells assessed as protection against virus-induced cytopathicity after 4 days; assay type: functional, organism-based; details: Human immunodeficiency virus 2, ROD, CCRF-CEM, 96 h; summary of the method: as §2
[38] = tested on: CCRF-CEM; experiment: Antiproliferative activity against human CEM cells after 3 days; assay type: cell-based; details: 72 h; summary of the method: as §4
[39] = tested on: Human immunodeficiency virus 1; experiment: Antiviral activity against HIV1 with reverse transcriptase Y181C mutation in human CEM cells assessed as protection against virus-induced cytopathicity; assay type: functional, organism-based; details: Human immunodeficiency virus 1, CCRF-CEM; summary of the method: as §3
[40] = Cytotoxicity against MDCK cells by MTS assay; assay type: cell-based, Canis lupus familiaris; details: dog
[41] = biological target: Human immunodeficiency virus type 1 reverse transcriptase (Human immunodeficiency virus 1, UniProt Q72547); experiment: Inhibition of HIV1 reverse transcriptase p66/p51; details: read-out: IC50

For `Cc1cc(C)cc(S(=O)(=O)c2c(C(=O)NCC(N)=O)[nH]c3ccc(Cl)cc23)c1`, the EC50 [1] was > 4 µM, the CC50 [2] was > 100 µM and the EC50 [3] was > 100 µM. The EC50 [4] was > 100 µM, the EC50 [5] was > 4 µM and the MCC at 72 h [6] was > 100 µM. The EC50 [7] was > 4 µM, the EC50 [8] was > 100 µM and the EC50 [9] was ≥ 20 µM. For the same compound, the EC50 [10] was > 100 µM, the EC50 [11] was > 4 µM and the EC50 [12] was > 4 µM. The EC50 [13] was > 4 µM, the EC50 [14] was > 100 µM and the EC50 [15] was > 100 µM. For the same compound, the EC50 [16] was 1.9 nM, the EC50 [17] was > 100 µM and the IC50 [18] was 690 nM. For the same compound, the IC50 [19] was 15 µM, the IC50 [20] was 29 nM and the MCC [21] was 20 µM. The MCC at 72 h [22] was 100 µM, the IC50 [23] was 220 µM and the EC50 [24] was > 100 µM. The IC50 [25] was 8 nM, the IC50 [26] was > 1 µM and the EC50 [27] was > 100 µM. For the same compound, the IC50 [28] was 280 nM, the EC50 [29] was > 100 µM and the MCC at 72 h [30] was > 100 µM. For the same compound, the IC50 [31] was 1.65 µM, the EC50 [32] was > 100 µM and the EC50 [33] was > 100 µM. For the same compound, the EC50 [34] was > 100 µM, the IC50 [35] was 161 nM and the EC50 [36] was > 100 µM. The EC50 [37] was > 50 µM, the IC50 [38] was 92 µM and the IC50 [39] was 0.074 µM. The CC50 [40] was 44.1 µM and the IC50 [41] was 26 nM.

For `Cc1ccnc2c1NC(=O)c1cccnc1N2C1CC1` [NEVIRAPINE], the IC50 [18] was > 10000 nM, the IC50 [20] was 2900 nM and the IC50 [25] was 60 nM. The IC50 [26] was > 10 µM and the IC50 [39] was 11 µM.

In the case of `Cc1cc(C)cc(S(=O)(=O)c2c(C(=O)NC(C)CC(N)=O)[nH]c3ccc(Br)cc23)c1` (configuration not stated), the EC50 [1] is reported as > 4 µM, the CC50 [2] is reported as 11.1 µM and the EC50 [3] is reported as > 20 µM. For the same compound, the EC50 [4] was > 4 µM, the EC50 [5] was > 4 µM and the MCC at 72 h [6] was 20 µM. The EC50 [7] was > 4 µM, the EC50 [8] was > 4 µM and the EC50 [9] was ≥ 20 µM. The EC50 [10] was > 4 µM, the EC50 [11] was > 4 µM and the EC50 [12] was > 4 µM. The EC50 [13] was > 4 µM, the EC50 [14] was > 4 µM and the EC50 [15] was > 20 µM. For the same compound, the EC50 [16] was 1.5 nM, the EC50 [17] was > 20 µM and the IC50 [19] was 16 µM. The MCC [21] was ≥ 4 µM, the MCC at 72 h [22] was ≥ 20 µM and the IC50 [23] was 16 µM. The EC50 [24] was > 20 µM, the EC50 [27] was > 4 µM and the IC50 [28] was 321 nM. The EC50 [29] was > 20 µM, the MCC at 72 h [30] was ≥ 20 µM and the IC50 [31] was 15.8 µM. For the same compound, the EC50 [32] was > 4 µM, the EC50 [33] was > 4 µM and the EC50 [34] was > 20 µM. The IC50 [35] was 296 nM, the EC50 [36] was > 20 µM and the EC50 [37] was > 10 µM. It also gave an IC50 [38] of 18 µM, a CC50 [40] of 79 µM and an IC50 [41] of 81 nM.
